Source: ChEMBL document CHEMBL3853298, “Total synthesis and in vitro bioevaluation of clavaminols A, C, H & deacetyl clavaminol H as potential chemotherapeutic and antibiofilm agents” (Eur J Med Chem, 2016)
Converted amounts (≈) assume the structure as drawn.

How the values were obtained:
Micrococcus luteus = test: Antibiofilm activity against Micrococcus luteus MTCC 2470 incubated for 24 hrs under static condition by crystal violet staining-based assay; assay type: functional
In short: (§1)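 Strains grown overnight in tryptone soy broth with 0.5% glucose. Compound (250 to 0) mixed with inoculum at 5 × 10^5 CFU/mL in polystyrene microtiter plates. Non-adherent cells washed off with PBS; wells stained with 0.1% crystal violet, dye solubilised in 95% ethanol, absorbance read at 540 nm. IC50 for 50% biofilm inhibition taken from dose-response curves. Triplicates, mean ± S.D.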

Candida albicans [1] = test: Antifungal activity against Candida albicans MTCC 854 after 24 hrs by well diffusion method; assay type: functional; settings: MTCC 854, 24 h
In short: (§2)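 Candida/Issatchenkia lawns (0.1 mL suspension) on Mueller-Hinton agar; 6.0 mm bored wells receive compound across a 250 to 0.48 per-well dose range, methanol as negative control. Plates kept 24 h at 30 °C. MIC is the lowest concentration producing a visible inhibition zone. Duplicate runs, mean values.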

[2] = Cytotoxicity against human DU145 cells assessed as cell growth inhibition by MTT assay; assay type: functional, cell-based; settings: DU-145
Raoultella planticola [3] = test: Antibiofilm activity against Klebsiella planticola MTCC 530 incubated for 24 hrs under static condition by crystal violet staining-based assay; assay type: functional; in short: as §1
Nakaseomyces glabratus = test: Fungicidal activity against Candida glabrata MTCC 3019 after 24 hrs; assay type: functional; settings: MTCC 3019, 24 h
In short: (§3)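 Candida grown overnight in Mueller Hinton broth. Compound serially diluted in the same broth from 150 to 0 and inoculated to a final 1.5 × 10^8 CFU/mL (0.5 McFarland), then 24 h at 37 °C. Tube contents plated onto Mueller Hinton agar for 24 h at 37 °C. MFC is the lowest concentration killing the yeast. Duplicates.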

Candida albicans [4] = test: Fungicidal activity against Candida albicans MTCC 3018 after 24 hrs; assay type: functional; settings: MTCC 3018, 24 h; in short: as §3
Candida albicans [5] = test: Antifungal activity against Candida albicans MTCC 1637 after 24 hrs by well diffusion method; assay type: functional; settings: MTCC 1637, 24 h; in short: as §2
Escherichia coli [6] = test: Antibiofilm activity against Escherichia coli MTCC 739 incubated for 24 hrs under static condition by crystal violet staining-based assay; assay type: functional; in short: as §1
[Candida] aaseri [7] = Fungicidal activity against Candida aaseri MTCC 1962 after 24 hrs; assay type: functional; settings: Yamadazyma aaseri, MTCC 1962, 24 h; in short: as §3
Bacillus subtilis = test: Antibiofilm activity against Bacillus subtilis MTCC 121 incubated for 24 hrs under static condition by crystal violet staining-based assay; assay type: functional; in short: as §1
Candida albicans [8] = test: Fungicidal activity against Candida albicans MTCC 183 after 24 hrs; assay type: functional; settings: MTCC 183, 24 h; in short: as §3
Staphylococcus aureus [9] = test: Antibiofilm activity against Staphylococcus aureus MLS16 MTCC 2940 incubated for 24 hrs under static condition by crystal violet staining-based assay; assay type: functional; in short: as §1
Candida albicans [10] = test: Antifungal activity against Candida albicans MTCC 183 after 24 hrs by well diffusion method; assay type: functional; settings: MTCC 183, 24 h; in short: as §2
Raoultella planticola [11] = test: Antibacterial activity against Klebsiella planticola MTCC 530 after 24 hrs by well diffusion method; assay type: functional; settings: MTCC 530, 24 h
In short: (§4)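 Bacteria spread (0.1 mL suspension) on Mueller-Hinton agar; 6.0 mm wells loaded with compound over a 250 to 0.48 per-well dose range, methanol as negative control. Incubated 24 h at 37 °C. MIC taken as the lowest concentration still giving an inhibition zone. Duplicates, mean reported.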

[12] = Antifungal activity against Candida glabrata MTCC 3019 after 24 hrs by well diffusion method; assay type: functional; settings: Nakaseomyces glabratus; in short: as §2
Candida albicans [13] = test: Fungicidal activity against Candida albicans MTCC 3958 after 24 hrs; assay type: functional; settings: MTCC 3958, 24 h; in short: as §3
Pseudomonas aeruginosa [14] = test: Antibiofilm activity against Pseudomonas aeruginosa MTCC 2453 incubated for 24 hrs under static condition by crystal violet staining-based assay; assay type: functional; in short: as §1
Pichia kudriavzevii = test: Fungicidal activity against Candida krusei MTCC 3020 after 24 hrs; assay type: functional; settings: MTCC 3020, 24 h
In short: (§5)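 Broth dilution in Mueller Hinton broth with serial compound concentrations from […]. Overnight Candida cultures added to a final 1.5 × 10^8 CFU/mL (0.5 McFarland). Incubated 24 h at 37 °C, then 10 µL of each tube plated on Mueller Hinton agar for 24 h at 37 °C. MFC taken as the lowest concentration that kills the strain. Run in duplicate.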

Escherichia coli [15] = test: Antibacterial activity against Escherichia coli MTCC 739 after 24 hrs by well diffusion method; assay type: functional; settings: MTCC 739, 24 h; in short: as §4
Candida albicans [16] = test: Fungicidal activity against Candida albicans MTCC 854 after 24 hrs; assay type: functional; settings: MTCC 854, 24 h; in short: as §3
Staphylococcus aureus [17] = test: Antibacterial activity against Staphylococcus aureus MLS16 MTCC 2940 after 24 hrs by well diffusion method; assay type: functional; settings: MLS16 MTCC 2940, 24 h; in short: as §4
Pichia sporocuriosa = test: Fungicidal activity against Issatchenkia hanoiensis MTCC 4755 after 24 hrs; assay type: functional; settings: MTCC 4755, 24 h; in short: as §5
[Candida] aaseri [18] = Antifungal activity against Candida aaseri MTCC 1962 after 24 hrs by well diffusion method; assay type: functional; settings: Yamadazyma aaseri, MTCC 1962, 24 h; in short: as §2
Staphylococcus aureus [19] = test: Antibiofilm activity against Staphylococcus aureus MTCC 96 incubated for 24 hrs under static condition by crystal violet staining-based assay; assay type: functional; in short: as §1
[20] = Cytotoxicity against human MCF7 cells assessed as cell growth inhibition by MTT assay; assay type: functional, cell-based
Candida albicans [21] = test: Antifungal activity against Candida albicans MTCC 3958 after 24 hrs by well diffusion method; assay type: functional; settings: MTCC 3958, 24 h; in short: as §2
Pseudomonas aeruginosa [22] = test: Antibacterial activity against Pseudomonas aeruginosa MTCC 2453 after 24 hrs by well diffusion method; assay type: functional; settings: MTCC 2453, 24 h; in short: as §4

IC50 (Micrococcus luteus): 0.8 µg/mL (≈ 3.97 µM)
MIC (Candida albicans [1]): 15.6 µg/mL (≈ 77.5 µM)
MIC (Candida albicans [5]): 31.2 µg/mL (≈ 155 µM)
IC50 (Bacillus subtilis): 4.3 µg/mL (≈ 21.4 µM)
IC50 (Staphylococcus aureus [9]): 2.2 µg/mL (≈ 10.9 µM)
MIC (Candida albicans [10]): 31.2 µg/mL (≈ 155 µM)
MIC [12]: 15.6 µg/mL (≈ 77.5 µM)
MIC (Escherichia coli [15]): 7.8 µg/mL (≈ 38.7 µM)
MIC (Staphylococcus aureus [17]): 3.9 µg/mL (≈ 19.4 µM)
MIC ([Candida] aaseri [18]): 62.5 µg/mL (≈ 310 µM)
IC50 (Staphylococcus aureus [19]): 4.2 µg/mL (≈ 20.9 µM)
MIC (Candida albicans [21]): 31.2 µg/mL (≈ 155 µM)
MIC (Pseudomonas aeruginosa [22]): 7.8 µg/mL (≈ 38.7 µM)
Compound: CCCCCCCCC[C@H](O)[C@@H](C)N [CLAVAMINOL A]
IC50 [2]: 10.8 µM
IC50 (Raoultella planticola [3]): 8.6 µg/mL (≈ 42.7 µM)
MFC (Nakaseomyces glabratus): 31.2 µg/mL (≈ 155 µM)
MFC (Candida albicans [4]): 31.2 µg/mL (≈ 155 µM)
INH (Escherichia coli [6]): 5.2 µg/mL
MFC ([Candida] aaseri [7]): 62.5 µg/mL (≈ 310 µM)
MFC (Candida albicans [8]): 62.5 µg/mL (≈ 310 µM)
MIC (Raoultella planticola [11]): 15.6 µg/mL (≈ 77.5 µM)
MFC (Candida albicans [13]): 62.5 µg/mL (≈ 310 µM)
INH (Pseudomonas aeruginosa [14]): 3.6 µg/mL
MFC (Pichia kudriavzevii): 15.6 µg/mL (≈ 77.5 µM)
MFC (Candida albicans [16]): 31.2 µg/mL (≈ 155 µM)
MFC (Pichia sporocuriosa): 62.5 µg/mL (≈ 310 µM)
IC50 [20]: 18.2 µM
